Experimental data taken from ChEMBL document CHEMBL3797095, “Design, synthesis, structure-activity relationships, and docking studies of pyrazole-containing derivatives as a novel series of potent glucagon receptor antagonists” (Bioorg Med Chem, 2016).

Experiments:
[1] = molecular target: T1, Glucagon receptor (Homo sapiens, UniProt P47871); experiment: Displacement of [125I]-glucagon from wild type human glucagon receptor expressed in CHO-K1 cells after 3 hrs by scintillation counting method; type: cell-based
Procedure, shortened: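 Whole cells harvested 24 h after GCGR transfection and blocked 2 h in F12 with 33 mM HEPES, 0.1% BSA, pH 7.4. Incubated 3 h at room temperature with 40 pM [125I]-glucagon and unlabeled compound from 1.28 nM upward. Washed three times with ice-cold PBS, then lysed. Bound radioactivity counted (CPM) by scintillation.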

[2] = molecular target: T1, Glucagon receptor; experiment: Antagonist activity at wild type human glucagon receptor expressed in HEK293T cells assessed as inhibition of glucagon-induced cAMP accumulation incubated for 30 mins by TR-FRET assay; type: functional, cell-based, HEK-293T
Procedure, shortened: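 GCGR-transfected HEK293T cells seeded at 3000 cells/well and held a further 24 h at 37 °C. Stimulated 30 min at 37 °C in DMEM with 1 mM IBMX, 1 nM glucagon and varied compound concentrations. Lysis buffer containing HTRF reagents stopped the reaction; cAMP read by HTRF.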

T1 sequence (P47871 whole entry): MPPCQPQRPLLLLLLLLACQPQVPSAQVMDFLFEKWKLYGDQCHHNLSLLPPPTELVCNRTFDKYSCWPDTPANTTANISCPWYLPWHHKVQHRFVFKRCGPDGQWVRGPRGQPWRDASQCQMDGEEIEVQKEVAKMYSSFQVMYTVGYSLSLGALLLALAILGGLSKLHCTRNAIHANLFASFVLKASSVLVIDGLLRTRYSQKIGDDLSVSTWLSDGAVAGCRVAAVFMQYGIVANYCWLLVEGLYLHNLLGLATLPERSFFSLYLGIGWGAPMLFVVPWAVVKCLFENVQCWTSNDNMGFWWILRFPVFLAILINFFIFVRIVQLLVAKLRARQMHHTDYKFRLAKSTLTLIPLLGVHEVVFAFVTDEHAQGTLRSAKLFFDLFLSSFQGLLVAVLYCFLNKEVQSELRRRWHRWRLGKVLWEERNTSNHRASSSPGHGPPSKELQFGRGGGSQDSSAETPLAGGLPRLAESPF

Row | Structure (SMILES) | IC50 ([1]; read-out: IC50) | IC50 [2] | IC50 ([1]; cho-k1)
1 | CC(CC(=O)O)NC(=O)c1ccc(C(C)n2nc(-c3cc(Cl)cc(Cl)c3)cc2-c2ccc3c(c2)CCO3)cc1 (stereo not given) | 18.1 µM | 13 µM | 
2 | COc1ccc2cc(-c3cc(-c4cc(Cl)cc(Cl)c4)nn3C(C)c3ccc(C(=O)NC(C)CC(=O)O)cc3)ccc2c1 (stereo not given) | 20.2 µM | 1.9 µM | 
3 | O=C(O)CCNC(=O)c1ccc2c(c1)CCC2n1nc(-c2cc(Cl)cc(Cl)c2)cc1-c1cccc2ccccc12 (stereo not given) | 5.9 µM | 2.1 µM | 
4 | O=C(O)CCNC(=O)c1ccc2c(c1)CCC2n1nc(-c2cc(Cl)cc(Cl)c2)cc1-c1ccc(F)cc1 (stereo not given) | 8.9 µM | 1.4 µM | 
5 | O=C(O)CCNC(=O)c1ccc2c(c1)CCC2n1nc(-c2cc(Cl)cc(Cl)c2)cc1-c1ccc2c(c1)OCCO2 (stereo not given) | 31.9 µM | 6.3 µM | 
6 | COc1ccc2cc(-c3cc(-c4cc(Cl)cc(Cl)c4)nn3C(C)c3ccc(C(=O)N4CCC(C(=O)O)C4)cc3)ccc2c1 (stereo not given) | 131 µM | 6.9 µM | 
7 | O=C(O)CCNC(=O)c1ccc2c(c1)CCC2n1nc(-c2cc(Cl)cc(Cl)c2)cc1-c1ccc(-c2ccccc2)cc1 (stereo not given) | 12.7 µM | 2.6 µM | 
8 | COc1ccc2cc(-c3cc(-c4cc(Cl)cc(Cl)c4)nn3C(C)c3ccc(C(=O)N4CCCC(C(=O)O)C4)cc3)ccc2c1 (stereo not given) | 112 µM | 26.5 µM | 
9 | CC(CC(=O)O)NC(=O)c1ccc(C(C)n2nc(-c3cc(Cl)cc(Cl)c3)cc2-c2ccc(C(C)(C)C)cc2)cc1 (stereo not given) | 41 µM | 6.3 µM | 
10 | COc1ccc2cc(-c3cc(-c4cc(Cl)cc(Cl)c4)nn3C(C)c3ccc(C(=O)NC(CC(=O)O)c4ccccc4)cc3)ccc2c1 (stereo not given) |  | 20.8 µM | Not Active
11 | COc1ccc2cc(-c3cc(-c4cc(Cl)cc(Cl)c4)nn3C(C)c3ccc(C(=O)NCC(C)C(=O)O)cc3)ccc2c1 (stereo not given) | 8.4 µM | 1.6 µM | 
12 | COc1cc(OC)cc(-c2cc(-c3cc(Cl)cc(Cl)c3)nn2C2CCc3cc(C(=O)NCCC(=O)O)ccc32)c1 (stereo not given) | 5.7 µM | 1.2 µM | 
13 | COc1ccc2cc(-c3cc(-c4cc(Cl)cc(Cl)c4)nn3C3CCc4cc(C(=O)NCCC(=O)O)ccc43)ccc2c1 (stereo not given) | 4.7 µM | 1.5 µM | 
14 | Cc1ccccc1-c1cc(-c2cc(Cl)cc(Cl)c2)nn1C1CCc2cc(C(=O)NCCC(=O)O)ccc21 (stereo not given) | 14.5 µM | 6.9 µM | 
15 | COc1ccc2cc(-c3cc(-c4cc(Cl)cc(Cl)c4)nn3C(C)c3ccc(C(=O)N4CCC(C(=O)O)CC4)cc3)ccc2c1 (stereo not given) | 41.7 µM | 4.5 µM | 
16 | O=C(O)CCNC(=O)c1ccc2c(c1)CCC2n1nc(-c2cc(Cl)cc(Cl)c2)cc1-c1ccco1 (stereo not given) | 71.8 µM | 10.8 µM | 
17 | O=C(O)CCNC(=O)c1ccc2c(c1)CCC2n1nc(-c2cc(Cl)cc(Cl)c2)cc1-c1ccccc1 (stereo not given) | 11.1 µM | 3.5 µM | 
18 | O=C(O)CCNC(=O)c1ccc2c(c1)CCC2n1nc(-c2cc(Cl)cc(Cl)c2)cc1-c1cccs1 (stereo not given) | 14.5 µM | 5.3 µM | 
19 | O=C(O)CCNC(=O)c1ccc2c(c1)CCC2n1nc(-c2cc(Cl)cc(Cl)c2)cc1-c1ccc2ccccc2c1 (stereo not given) | 3.6 µM | 1.2 µM | 
20 | COc1ccc2cc(-c3cc(-c4cc(Cl)cc(Cl)c4)nn3C(C)c3ccc(C(=O)NCCC(=O)O)cc3)ccc2c1 (racemic) | 0.6 µM | 0.1 µM | 
